According to ChEMBL document CHEMBL1142626, “Insecticidal and mutagenic evaluation of two annonaceous acetogenins” (J Nat Prod, 2000):

Tests used:
Salmonella typhimurium [1] = experiment: Mutagenic activity in Salmonella Typhimurium TA100 assessed as number of revertants at 50 ug/plate in absence of Wistar rat S9 liver homogenate; format: toxicity, organism-based; settings: salmonella enterica subsp. enterica serovar typhimurium
Method in brief: (§1)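 Salmonella/microsome plate test, with or without S9 from livers of male Wistar rats (~200 g). Strain markers and spontaneous revertant counts were routinely verified. Revertants are reported as mean ± standard error of triplicate plates. Strain-specific positive controls were used, with 2-aminoanthracene for all strains when S9 was present.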

Salmonella typhimurium [2] = experiment: Mutagenic activity in Salmonella Typhimurium TA100 assessed as number of revertants at 100 ug/plate in absence of Wistar rat S9 liver homogenate; format: toxicity, organism-based; settings: salmonella enterica subsp. enterica serovar typhimurium; method in brief: as §1
Salmonella typhimurium [3] = experiment: Mutagenic activity in Salmonella Typhimurium TA100 assessed as number of revertants at 0.01 ug/plate in presence of Wistar rat S9 liver homogenate; format: toxicity, organism-based, Liver S9 fraction; settings: salmonella enterica subsp. enterica serovar typhimurium; method in brief: as §1
Salmonella typhimurium [4] = experiment: Mutagenic activity in Salmonella Typhimurium TA100 assessed as number of revertants at 0.1 ug/plate in presence of Wistar rat S9 liver homogenate; format: toxicity, organism-based, Liver S9 fraction; settings: salmonella enterica subsp. enterica serovar typhimurium; method in brief: as §1
Salmonella typhimurium [5] = experiment: Mutagenic activity in Salmonella Typhimurium TA100 assessed as number of revertants at 1 ug/plate in presence of Wistar rat S9 liver homogenate; format: toxicity, organism-based, Liver S9 fraction; settings: salmonella enterica subsp. enterica serovar typhimurium; method in brief: as §1
Salmonella typhimurium [6] = experiment: Mutagenic activity in Salmonella Typhimurium TA100 assessed as number of revertants at 10 ug/plate in presence of Wistar rat S9 liver homogenate; format: toxicity, organism-based, Liver S9 fraction; settings: salmonella enterica subsp. enterica serovar typhimurium; method in brief: as §1
Salmonella typhimurium [7] = experiment: Mutagenic activity in Salmonella Typhimurium TA100 assessed as number of revertants at 20 ug/plate in presence of Wistar rat S9 liver homogenate; format: toxicity, organism-based, Liver S9 fraction; settings: salmonella enterica subsp. enterica serovar typhimurium; method in brief: as §1
Salmonella typhimurium [8] = experiment: Mutagenic activity in Salmonella Typhimurium TA100 assessed as number of revertants at 50 ug/plate in presence of Wistar rat S9 liver homogenate; format: toxicity, organism-based, Liver S9 fraction; settings: salmonella enterica subsp. enterica serovar typhimurium; method in brief: as §1
Salmonella typhimurium [9] = experiment: Mutagenic activity in Salmonella Typhimurium TA102 assessed as number of revertants at 0.01 ug/plate in absence of Wistar rat S9 liver homogenate; format: toxicity, organism-based; settings: salmonella enterica subsp. enterica serovar typhimurium; method in brief: as §1
Salmonella typhimurium [10] = experiment: Mutagenic activity in Salmonella Typhimurium TA102 assessed as number of revertants at 0.1 ug/plate in absence of Wistar rat S9 liver homogenate; format: toxicity, organism-based; settings: salmonella enterica subsp. enterica serovar typhimurium; method in brief: as §1
Salmonella typhimurium [11] = experiment: Mutagenic activity in Salmonella Typhimurium TA102 assessed as number of revertants at 1 ug/plate in absence of Wistar rat S9 liver homogenate; format: toxicity, organism-based; settings: salmonella enterica subsp. enterica serovar typhimurium; method in brief: as §1
Salmonella typhimurium [12] = experiment: Mutagenic activity in Salmonella Typhimurium TA102 assessed as number of revertants at 10 ug/plate in absence of Wistar rat S9 liver homogenate; format: toxicity, organism-based; settings: salmonella enterica subsp. enterica serovar typhimurium; method in brief: as §1
Salmonella typhimurium [13] = experiment: Mutagenic activity in Salmonella Typhimurium TA102 assessed as number of revertants at 20 ug/plate in absence of Wistar rat S9 liver homogenate; format: toxicity, organism-based; settings: salmonella enterica subsp. enterica serovar typhimurium; method in brief: as §1
Salmonella typhimurium [14] = experiment: Mutagenic activity in Salmonella Typhimurium TA102 assessed as number of revertants at 50 ug/plate in absence of Wistar rat S9 liver homogenate; format: toxicity, organism-based; settings: salmonella enterica subsp. enterica serovar typhimurium; method in brief: as §1
Salmonella typhimurium [15] = experiment: Mutagenic activity in Salmonella Typhimurium TA102 assessed as number of revertants at 100 ug/plate in absence of Wistar rat S9 liver homogenate; format: toxicity, organism-based; settings: salmonella enterica subsp. enterica serovar typhimurium; method in brief: as §1
Salmonella typhimurium [16] = experiment: Mutagenic activity in Salmonella Typhimurium TA102 assessed as number of revertants at 0.01 ug/plate in presence of Wistar rat S9 liver homogenate; format: toxicity, organism-based, Liver S9 fraction; settings: salmonella enterica subsp. enterica serovar typhimurium; method in brief: as §1
Salmonella typhimurium [17] = experiment: Mutagenic activity in Salmonella Typhimurium TA102 assessed as number of revertants at 1 ug/plate in presence of Wistar rat S9 liver homogenate; format: toxicity, organism-based, Liver S9 fraction; settings: salmonella enterica subsp. enterica serovar typhimurium; method in brief: as §1
Salmonella typhimurium [18] = experiment: Mutagenic activity in Salmonella Typhimurium TA102 assessed as number of revertants at 10 ug/plate in presence of Wistar rat S9 liver homogenate; format: toxicity, organism-based, Liver S9 fraction; settings: salmonella enterica subsp. enterica serovar typhimurium; method in brief: as §1
Salmonella typhimurium [19] = experiment: Mutagenic activity in Salmonella Typhimurium TA102 assessed as number of revertants at 20 ug/plate in presence of Wistar rat S9 liver homogenate; format: toxicity, organism-based, Liver S9 fraction; settings: salmonella enterica subsp. enterica serovar typhimurium; method in brief: as §1
Salmonella typhimurium [20] = experiment: Mutagenic activity in Salmonella Typhimurium TA102 assessed as number of revertants at 50 ug/plate in presence of Wistar rat S9 liver homogenate; format: toxicity, organism-based, Liver S9 fraction; settings: salmonella enterica subsp. enterica serovar typhimurium; method in brief: as §1
Salmonella typhimurium [21] = experiment: Mutagenic activity in Salmonella Typhimurium TA102 assessed as number of revertants at 100 ug/plate in presence of Wistar rat S9 liver homogenate; format: toxicity, organism-based, Liver S9 fraction; settings: salmonella enterica subsp. enterica serovar typhimurium; method in brief: as §1
Salmonella typhimurium [22] = experiment: Bactericidal activity against Salmonella Typhimurium TA98 assessed as viability after 24 hrs in absence of Wistar rat S9 liver homogenate; format: functional, organism-based; settings: Salmonella enterica subsp. enterica serovar Typhimurium
Method in brief: (§2)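 Viability assay: test solution or DMSO was mixed with diluted overnight culture and phosphate buffer (no S9) in top agar with histidine/biotin. The mixture was spread on nutrient agar and incubated 24 h at 37 °C. Colonies were counted to give viable bacteria per mL; positive and negative controls included; triplicate.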

Salmonella typhimurium [23] = experiment: Bactericidal activity against Salmonella Typhimurium TA100 assessed as viability after 24 hrs in absence of Wistar rat S9 liver homogenate; format: functional, organism-based; settings: Salmonella enterica subsp. enterica serovar Typhimurium; method in brief: as §2
Salmonella typhimurium [24] = experiment: Bactericidal activity against Salmonella Typhimurium TA102 assessed as viability after 24 hrs in absence of Wistar rat S9 liver homogenate; format: functional, organism-based; settings: Salmonella enterica subsp. enterica serovar Typhimurium; method in brief: as §2
Salmonella typhimurium [25] = experiment: Mutagenic activity in Salmonella Typhimurium TA98 assessed as number of revertants at 0.01 ug/plate in absence of Wistar rat S9 liver homogenate; format: toxicity, organism-based; settings: salmonella enterica subsp. enterica serovar typhimurium; method in brief: as §1

CCCCCCCCCCCC[C@@H](O)[C@H]1CC[C@H]([C@H](O)CCCC[C@H](O)CCCCC[C@@H](O)CC2=CC(C)OC2=O)O1 (stereo not given in full) [ANNONACIN]
Activity (Salmonella typhimurium [1]): 85 | Activity (Salmonella typhimurium [2]): 68 | Activity (Salmonella typhimurium [3]): 135 | Activity (Salmonella typhimurium [4]): 139 | Activity (Salmonella typhimurium [5]): 140 | Activity (Salmonella typhimurium [6]): 145 | Activity (Salmonella typhimurium [7]): 139 | Activity (Salmonella typhimurium [8]): 99 | Activity (Salmonella typhimurium [9]): 328 | Activity (Salmonella typhimurium [10]): 296 | Activity (Salmonella typhimurium [11]): 277 | Activity (Salmonella typhimurium [12]): 221 | Activity (Salmonella typhimurium [13]): 204 | Activity (Salmonella typhimurium [14]): 169 | Activity (Salmonella typhimurium [15]): 126 | Activity (Salmonella typhimurium [16]): 443 | Activity (Salmonella typhimurium [17]): 429 | Activity (Salmonella typhimurium [18]): 430 | Activity (Salmonella typhimurium [19]): 432 | Activity (Salmonella typhimurium [20]): 430 | Activity (Salmonella typhimurium [21]): 437 | Activity (Salmonella typhimurium [22]): Non-toxic | Activity (Salmonella typhimurium [23]): Non-toxic | Activity (Salmonella typhimurium [24]): Non-toxic | Activity (Salmonella typhimurium [25]): 33
